CHO-K1 Ca PAM: counter-screen for M1 PAMs: effect in parental CHO-K1 cells; ATP EC20, Fluo-8 calcium fluorescence; 0% at ATP EC20, 100% at ATP max; activation, % at 3 µM; 360,000 tested, 0.02% active; AID 602247;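 active means activation above the run cutoff, the mean activation of all test compounds plus 3 SD, cut at about 40% in these data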;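 further: peak over basal fluorescence ratio in a 140 s read after ATP addition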
CHO parental Ca: signal in parental CHO cells, OX1R antagonist counter-screen. parental CHO-K1, ATP-induced calcium, Fluo-8 fluorescence. inhibition, % at 5.6 µM. 330,000 tested, 0.63% active. AID 463079;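 active means inhibition above that plate's mean sample inhibition plus 3 SD, cut at about 26% in these data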;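 further: 0% = ATP-challenged DMSO wells and 100% = DMSO wells without ATP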
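Material – parental CHO cells · Reagent – ATP stimulus · Compound – single nominal dose of 5.6 µM per compound · Detection – Fluo-8 fluorescence · Read-out basis – percent inhibition of calcium signal · Controls – ATP-challenged DMSO wells low, unchallenged DMSO wells high · Repeats – no replicates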
OX1R antag-1: OX1R (human) antagonism | OX1R-expressing cells, FRET antagonist read-out | 330,000 tested, 1.8% active | inhibition, % at 6.6 µM | O43613; in the data active means inhibition mostly above about 38%, no sharp cut-off; inactive means mostly below about 40%;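 further: 0% = agonist challenge alone and 100% = reference antagonist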
Target sequence (O43613 whole entry, looked up): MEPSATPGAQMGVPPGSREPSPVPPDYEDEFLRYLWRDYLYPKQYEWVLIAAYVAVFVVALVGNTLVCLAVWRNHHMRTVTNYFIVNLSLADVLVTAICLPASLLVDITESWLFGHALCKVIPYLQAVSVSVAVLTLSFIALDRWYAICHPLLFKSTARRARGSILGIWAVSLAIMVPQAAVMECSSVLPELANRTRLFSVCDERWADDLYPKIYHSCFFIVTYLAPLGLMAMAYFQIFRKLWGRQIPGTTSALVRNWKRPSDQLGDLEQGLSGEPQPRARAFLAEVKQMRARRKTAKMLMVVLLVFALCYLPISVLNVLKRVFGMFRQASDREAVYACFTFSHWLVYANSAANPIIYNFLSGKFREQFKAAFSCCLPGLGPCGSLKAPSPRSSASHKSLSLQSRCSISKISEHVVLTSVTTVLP
CHO-K1 Ca ag: counter-screen for M1 agonists: effect in parental CHO-K1 cells; 360,000 tested, 0.48% active; Fluo-8 calcium fluorescence; scaled to maximal ATP response, vehicle zero; activation, % at 3 µM; AID 602248; in the data active means activation above about 15%;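 further: untransfected CHO-K1 host cells lacking M1 receptor as counterscreen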
CHO-K1 Ca antag: M1 antagonist counterscreen hit in parental CHO-K1 cells | AID 602250 | inhibition, % at 3 µM | 360,000 tested, 0.6% active | ATP-induced calcium, Fluo-8 fluorescence;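 active means inhibition above a per-plate cutoff, the plate's mean sample inhibition plus 3 SD, cut at about 24% in these data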;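 further: 0% = DMSO plus EC80 ATP and 100% = DMSO alone without ATP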
OX1R antag-2: antagonists of human orexin 1 receptor; CHO/OX1R cells, Fluo-8 calcium fluorescence, orexin A; inhibition, % at 5 µM; O43613; 330,000 tested, 0.43% active; AID 434989;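 active means inhibition above its plate's threshold, mean inhibition of all tested compounds on the plate plus 3 SD, cut at about 37% in these data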;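 further: 0% = orexin A challenge wells and 100% = SB-334867-A antagonist wells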
The depositor's hits bear a star; nt = no result given. A selection: hits, their analogues and other compounds. The true share with any hit is near 2.9%.

SMILES	CHO-K1 Ca PAM	CHO parental Ca	OX1R antag-1	CHO-K1 Ca ag	CHO-K1 Ca antag	OX1R antag-2
CC(C)n1c(NCc2ccccc2O)nc2ccccc21	17	-7	7	23*	1	-20
CN1C2CCC1/C(=C\c1ccc(F)cc1)C(=O)/C2=C/c1ccc(F)cc1	2	8	13	0	-6	-30
C=CCC1(CC=C)CCCN1C(=O)c1cc(COc2ccc(C)nc2)on1	-28	52*	20	16*	49*	7
O=c1ncc(F)c[nH]1	nt	-10	17	nt	nt	-11
CCCCN(C(=O)c1ccc([N+](=O)[O-])o1)c1c(N)n(CCCC)c(=O)[nH]c1=O	0	-22	62*	0	-4	-22
COc1ccc(CCC(=O)Nc2ccc3c(c2)OCCO3)cc1	-5	35*	14	0	-3	18
O=[N+]([O-])c1ccc(-n2nnnc2-c2ccccc2)cc1	22	-1	54*	1	-13	-2
Cc1cccn2c(=O)c3cc(C#N)c(=N)n(CCN4CCOCC4)c3nc12	20	nt	nt	1	-11	nt
CN(C)c1ncc(S(=O)(=O)c2ccccc2)c(-c2ccc(Cl)cc2Cl)n1	21	4	53*	0	-14	-13
O=C(O)CCSc1nc2ccccc2n1CCOc1ccccc1	-3	-2	4	1	-8	-11
CCCCN1C(=O)C(CC(=O)NCc2cccs2)CC(C(=O)N(CC)CC)=C1C (centres undefined)	-7	nt	nt	-1	8	nt
Cc1ccc(NC(=O)CN(C)C(=O)c2ccccc2Sc2ccccc2C#N)cc1	-2	-25	55*	3	-5	-19
COc1cccc2c(=O)ccoc12	-5	-5	13	0	10	-22
CCc1cc(C(=O)N/N=C/c2ccc(OC)cc2)c2ccccc2n1	10	-18	2	0	1	-18
CCN(CC)c1ccc2cc(-c3nnc(-c4ccncc4)o3)c(=O)oc2c1	16	nt	nt	19*	5	nt
COc1ccccc1-c1cc(C(F)(F)F)c(C#N)c(=O)[nH]1	12	-2	10	0	3	-11
Brc1ccc2c(c1)OCCOCCOc1cc(Br)ccc1OCCOCCOCCO2	12	57*	5	11	-10	72*
CCNC(=O)C1(C)CCN(C(=O)c2ccc(N(C)C)cc2)C1 (centres undefined)	-6	nt	nt	0	0	nt
Cc1c(C(=O)O)nn(-c2cccc(C(F)(F)F)c2)c(=O)c1C#N	6	0	38	0	-10	-13
OCCNc1nc(NCCC2=CCCCC2)nc(N2CCOCC2)n1	15	-3	21	1	24*	6
CCOc1ccc(NC(=O)CN(C)C(=O)c2cc(S(=O)(=O)N3CCCCC3)ccc2C)cc1OCC	10	-24	6	1	1	-37
COc1cccc(NC(=O)c2cccnn2)c1	14	2	-1	1	-11	6
CC(C)n1cc(CN2CCCC(CNS(=O)(=O)c3cccc4cccnc34)C2)cn1 (centres undefined)	1	-18	8	0	0	-22
COc1ccc2c(c1)C(C)(Cc1ccc(C(=O)c3ccccc3)cc1)C(=O)N2 (centres undefined)	5	nt	nt	2	11	nt
COCCOc1ccc(C(F)(F)F)cc1NC(=O)c1ccc(F)cc1	-5	-24	-12	0	11	-19
O=C(Nc1ccc(Cl)cc1)Nc1nc(-c2ccccc2O)cs1	-9	74*	46	17*	15	41*
Cc1ccc(NS(=O)(=O)c2ccc3c(c2)n(C)c(=O)n3C)c(C)c1	25	-6	-3	18*	0	-36
Cc1nc2ccccn2c1C(=O)N/N=C/c1ccc([N+](=O)[O-])o1	0	7	65*	0	-12	-12
COc1cc(SC)ccc1C(=O)Nc1ccc2c(c1)OCCO2	20	-11	14	17*	-10	-14
Cc1nc2ccccn2c1C(=O)N/N=C/c1ccc([N+](=O)[O-])cc1	nt	5	10	nt	nt	-15

Bioassay records as filed in PubChem BioAssay.
